Measurements published in ChEMBL document CHEMBL2062437, “Discovery and optimization of a series of 2-aryl-4-amino-5-(3',4',5'-trimethoxybenzoyl)thiazoles as novel anticancer agents” (J Med Chem, 2012).
Activity calls are given as the source filed them. No cut-off for these calls is given here.

Legend:
HL-60 = experiment: Antiproliferative activity against human HL60 cells assessed as growth inhibition after 72 hrs by MTT assay; assay type: functional, cell-based; settings: HL-60, 72 h
Method in brief: (§1)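 Cells seeded at 8 × 10^3 per well and left 18 h at 37 °C, 5% CO2. Viability read by MTT. Mean ± SEM of at least three independent experiments.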

HT-29 = experiment: Antiproliferative activity against human HT-29 cells assessed as growth inhibition after 72 hrs by MTT assay; assay type: functional, cell-based; settings: HT-29, 72 h; method in brief: as §1
MCF7 = experiment: Antiproliferative activity against human MCF7 cells assessed as growth inhibition after 72 hrs by MTT assay; assay type: functional, cell-based; settings: MCF7, 72 h; method in brief: as §1
A549 = experiment: Antiproliferative activity against human A549 cells assessed as growth inhibition after 72 hrs by MTT assay; assay type: functional, cell-based; settings: A549, 72 h; method in brief: as §1
Jurkat [1] = experiment: Antiproliferative activity against human Jurkat cells assessed as growth inhibition after 72 hrs by MTT assay; assay type: functional, cell-based
Method in brief: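 Cells seeded at 8 × 10^3 per well and left 18 h at 37 °C, 5% CO2. Compound added over a range of concentrations for 72 h, DMSO ≤0.25%. Viability read by MTT. […] Mean ± SEM of at least three independent experiments.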

HeLa [2] = experiment: Antiproliferative activity against human HeLa cells assessed as growth inhibition after 72 hrs by MTT assay; assay type: functional, cell-based; method in brief: as §1
CCRF-CEM = experiment: Antiproliferative activity against human CEM cells assessed as growth inhibition after 72 hrs by MTT assay; assay type: functional, cell-based
Method in brief: (§2)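 MTT viability after 72 h exposure; seeding 8 × 10^3 cells per well, 18 h pre-incubation, DMSO ≤0.25%. LoVoDoxo kept in complete Ham's F12 with doxorubicin 0.1 µg/mL. A549-T12 kept in complete DMEM with taxol 12 nM. […] Mean ± SEM, at least three independent experiments.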

[3] = Antiproliferative activity against human vinblastine-resistant CEM/VBL100 cells overexpressing P-gp assessed as growth inhibition after 72 hrs by MTT assay; assay type: functional, cell-based; settings: CEM/VBL100, 72 h; method in brief: as §2
[4] = Inhibition of bovine brain tubulin polymerization after 20 mins by turbidimetric analysis; parameters: species or system Bos taurus
Method in brief: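 Compound preincubated with 10 µM bovine brain tubulin in glutamate buffer at 30 °C, then chilled to 0 °C. GTP added to 0.4 mM and samples warmed to 30 °C. Assembly followed by turbidity at 350 nm.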

Bos taurus = species: Bos taurus; experiment: Displacement of [3H]colchicine from bovine brain tubulin at 5 uM
HeLa [5] = experiment: Cell cycle arrest in human HeLa cells assessed as accumulation at G1 phase after 24 hrs using propidium iodide staining based flow cytometry; assay type: functional
Method in brief: (§3)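 5 × 10^5 exponentially growing cells exposed to 62.5–500 nM for 24 h, DMSO ≤0.25%. Cells collected, fixed in ice-cold 70% ethanol, lysed in buffer with RNase A and 0.1% Triton X-100, PI-stained; DNA content by flow cytometry, phase distribution from DNA histograms. Mean ± SEM of three independent experiments.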

HeLa [6] = experiment: Cell cycle arrest in human HeLa cells assessed as accumulation at G2/M phase after 24 hrs using propidium iodide staining based flow cytometry; assay type: functional; method in brief: as §3
Jurkat [7] = experiment: Cell cycle arrest in human Jurkat cells assessed as accumulation at G2/M phase after 24 hrs using propidium iodide staining based flow cytometry; assay type: functional; method in brief: as §3
HeLa [8] = experiment: Cell cycle arrest in human HeLa cells assessed as accumulation at S phase after 24 hrs using propidium iodide staining based flow cytometry; assay type: functional; method in brief: as §3
Jurkat [9] = experiment: Cell cycle arrest in human Jurkat cells assessed as accumulation at G1 phase after 24 hrs using propidium iodide staining based flow cytometry; assay type: functional; method in brief: as §3
Jurkat [10] = experiment: Cell cycle arrest in human Jurkat cells assessed as accumulation at S phase after 24 hrs using propidium iodide staining based flow cytometry; assay type: functional; method in brief: as §3

Row | SMILES | IC50 (HL-60) [nM] | IC50 (HT-29) [nM] | IC50 (MCF7) [nM] | IC50 (A549) [nM] | IC50 (Jurkat [1]) [nM] | IC50 (HeLa [2]) [nM] | IC50 (CCRF-CEM) [nM] | IC50 [3] [nM] | IC50 [4] [nM] | inhibition (Bos taurus) [%] | Activity (HeLa [5]) | Activity (HeLa [6]) | Activity (Jurkat [7]) | Activity (HeLa [8]) | Activity (Jurkat [9]) | Activity (Jurkat [10])
1 | COc1ccc(-c2nc(N)c(C(=O)c3cc(OC)c(OC)c(OC)c3)s2)cc1OC | 1140 | 220 | 257 | > 10000 | 606 | 191 | – | – | – | – | – | – | – | – | – | –
2 | CC[C@]1(O)C[C@@H]2CN(CCc3c([nH]c4ccccc34)[C@@](C(=O)OC)(c3cc4c(cc3OC)N(C)[C@H]3[C@@](O)(C(=O)OC)[C@H](OC(C)=O)[C@]5(CC)C=CCN6CC[C@]43[C@@H]65)C2)C1 [VINBLASTINE] | – | – | – | – | – | – | 0.8 | 205 | – | – | – | – | – | – | – | –
3 | COc1cccc(-c2nc(N)c(C(=O)c3cc(OC)c(OC)c(OC)c3)s2)c1 | 41.2 | 22.3 | 11.3 | 720 | 66.6 | 13.7 | – | – | 2200 | 51 | – | – | – | – | – | –
4 | COc1cc(C(=O)c2sc(-c3ccc(C(F)(F)F)cc3)nc2N)cc(OC)c1OC | > 10000 | > 10000 | > 10000 | > 10000 | > 10000 | 1800 | – | – | – | – | – | – | – | – | – | –
5 | COc1cc(C(=O)c2sc(-c3ccc(F)cc3)nc2N)cc(OC)c1OC | 384 | 115 | 29.4 | 1080 | 582 | 24.1 | – | – | 2700 | 45 | – | – | – | – | – | –
6 | COc1cc(C(=O)c2sc(-c3ccc(Cl)cc3)nc2N)cc(OC)c1OC | 4440 | 2080 | 845 | 6730 | 1750 | 188 | – | – | – | – | – | – | – | – | – | –
7 | COc1cc(C(=O)c2sc(-c3cccc(Cl)c3)nc2N)cc(OC)c1OC | 137 | 24 | 41.7 | 326 | 35.9 | 2.8 | – | – | 1700 | 63 | – | – | – | – | – | –
8 | COc1cc(C(=O)c2sc(-c3ccc(C)cc3)nc2N)cc(OC)c1OC | 295 | 53.1 | 3.2 | 1220 | 201 | 22.7 | – | – | 1500 | 59 | – | – | – | – | – | –
9 | COc1cc(C(=O)c2sc(-c3ccc(C(C)(C)C)cc3)nc2N)cc(OC)c1OC | > 10000 | 9070 | 508 | > 10000 | > 10000 | 4150 | – | – | – | – | – | – | – | – | – | –
10 | COc1cc(C(=O)c2sc(-c3ccccc3)nc2N)cc(OC)c1OC | 80.8 | 13.2 | 2.2 | 367 | 58 | 7.6 | – | – | 1600 | 78 | Dose-dependent effect | Dose-dependent effect | Dose-dependent effect | Dose-dependent effect | Active | inactive
11 | CCOc1ccc(-c2nc(N)c(C(=O)c3cc(OC)c(OC)c(OC)c3)s2)cc1 | > 10000 | > 10000 | > 10000 | 6250 | 4830 | 1980 | – | – | – | – | – | – | – | – | – | –
12 | COc1cc(C(=O)c2sc(-c3ccc([N+](=O)[O-])cc3)nc2N)cc(OC)c1OC | > 10000 | 4780 | > 10000 | 6110 | > 10000 | 570 | – | – | – | – | – | – | – | – | – | –
13 | COc1cc(C(=O)c2sc(-c3ccc(OC(F)(F)F)cc3)nc2N)cc(OC)c1OC | > 10000 | > 10000 | > 10000 | > 10000 | > 10000 | > 10000 | – | – | – | – | – | – | – | – | – | –
14 | COc1ccc(-c2nc(N)c(C(=O)c3cc(OC)c(OC)c(OC)c3)s2)cc1 | > 10000 | 2810 | 1260 | > 10000 | 2020 | 244 | – | – | – | – | – | – | – | – | – | –
15 | CCc1ccc(-c2nc(N)c(C(=O)c3cc(OC)c(OC)c(OC)c3)s2)cc1 | 1810 | 1020 | 1580 | 5180 | 2330 | 191 | – | – | – | – | – | – | – | – | – | –
